Data published in ChEMBL document CHEMBL1671683, “Activity of linezolid in an in vitro pharmacokinetic-pharmacodynamic model using different dosages and Staphylococcus aureus and Enterococcus faecalis strains with and without a hypermutator phenotype” (Antimicrob Agents Chemother, 2010).

How the values were obtained:
[1] = tested on: Enterococcus faecalis; test: Bactericidal activity against 2 hrs peripheral compartment culture samples of Enterococcus faecalis Ef1497 MutM3 in two-compartment pharmacokinetic/pharmacodynamic model assessed as effect on bacterial count at 600 mg, bid administered as 0.5 hr infusion; assay type: functional
Outline: (§1)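 An 18-h culture concentrated 50-fold was injected into the peripheral compartment 3 h pre-sampling (~10^8 CFU/ml E. faecalis, 10^9 S. aureus). Counts came from dilution plating (detection limit 2–3 log10 CFU/ml), expressed as Δlog CFU/ml from treatment start. Run in duplicate.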

[2] = tested on: Enterococcus faecalis; test: Bactericidal activity against 48 hrs peripheral compartment culture samples of Enterococcus faecalis Ef1497 MutM3 in two-compartment pharmacokinetic/pharmacodynamic model assessed as effect on bacterial count at 600 mg, bid administered as 0.5 hr infusion; assay type: functional; outline: as §1
[3] = AUC in two-compartment pharmacokinetic/pharmacodynamic model at 800 mg, bid administered as 0.5 hrs infusion; assay type: ADME; settings: iv
[4] = Apparent volume of distribution in two-compartment pharmacokinetic/pharmacodynamic model at 800 mg, bid administered as 0.5 hr infusion over 24 hrs; assay type: ADME, organism-based; settings: in vivo, iv
[5] = tested on: Enterococcus faecalis; test: Bactericidal activity against 24 hrs peripheral compartment culture samples of Enterococcus faecalis Ef1497 MutM3 in two-compartment pharmacokinetic/pharmacodynamic model assessed as effect on bacterial count at 200 mg, bid administered as 0.5 hr infusion; assay type: functional; outline: as §1
[6] = tested on: Enterococcus faecalis; test: Bactericidal activity against 48 hrs peripheral compartment culture samples of Enterococcus faecalis Ef1497 in two-compartment pharmacokinetic/pharmacodynamic model assessed as effect on bacterial count at 600 mg, bid administered as 0.5 hr infusion; assay type: functional; outline: as §1
[7] = in vitro; settings: two-compartment pharmacokinetic/pharmacodynamic model, iv, 200 mg
[8] = tested on: Enterococcus faecalis; test: Bactericidal activity against 2 hrs peripheral compartment culture samples of Enterococcus faecalis Ef1497 in two-compartment pharmacokinetic/pharmacodynamic model assessed as effect on bacterial count at 600 mg, bid administered as 0.5 hr infusion; assay type: functional; outline: as §1
[9] = Cmax in two-compartment pharmacokinetic/pharmacodynamic model at 600 mg, bid administered as 0.5 hr infusion over 24 hrs; assay type: ADME, organism-based; set-up: dose 600 mg; settings: iv
[10] = Volume of distribution at steady state in two-compartment pharmacokinetic/pharmacodynamic model at 800 mg, bid administered as 0.5 hrs infusion; assay type: ADME, organism-based; settings: iv, read-out: Vdss
[11] = Tmax in two-compartment pharmacokinetic/pharmacodynamic model at 600 mg, bid administered as 0.5 hr infusion over 24 hrs; assay type: ADME, organism-based; settings: iv
[12] = Volume of distribution at steady state in two-compartment pharmacokinetic/pharmacodynamic model at 200 mg, bid administered as 0.5 hr infusion over 24 hrs; assay type: ADME, organism-based; settings: iv, read-out: Vdss
[13] = AUC in two-compartment pharmacokinetic/pharmacodynamic model at 600 mg, bid administered as 0.5 hr infusion over 24 hrs; assay type: ADME; set-up: dose 600 mg, time < 24 hr; settings: in vivo, iv
[14] = tested on: Enterococcus faecalis; test: Bactericidal activity against 13 hrs peripheral compartment culture samples of Enterococcus faecalis Ef1497 MutM3 in two-compartment pharmacokinetic/pharmacodynamic model assessed as effect on bacterial count at 200 mg, bid administered as 0.5 hr infusion; assay type: functional; outline: as §1
[15] = Mean residence time in two-compartment pharmacokinetic/pharmacodynamic model at 800 mg, bid administered as 0.5 hrs infusion; assay type: ADME, organism-based; settings: iv
[16] = tested on: Enterococcus faecalis; test: Bactericidal activity against 13 hrs peripheral compartment culture samples of Enterococcus faecalis Ef1497 in two-compartment pharmacokinetic/pharmacodynamic model assessed as effect on bacterial count at 800 mg, bid administered as 0.5 hr infusion; assay type: functional; outline: as §1
[17] = Residual concentration at the end of the administration interval in two-compartment pharmacokinetic/pharmacodynamic model at 600 mg, bid administered as 0.5 hr infusion over 24 hrs; assay type: ADME; settings: in vivo, iv
[18] = Total clearance in two-compartment pharmacokinetic/pharmacodynamic model at 600 mg, bid administered as 0.5 hrs infusion; assay type: ADME, organism-based; settings: iv
[19] = tested on: Enterococcus faecalis; test: Bactericidal activity against 24 hrs peripheral compartment culture samples of Enterococcus faecalis Ef1497 MutM3 in two-compartment pharmacokinetic/pharmacodynamic model assessed as effect on bacterial count at 600 mg, bid administered as 0.5 hr infusion; assay type: functional; outline: as §1
[20] = tested on: Staphylococcus aureus subsp. aureus RN4220; test: ABBC (0 to 24 hrs) in Staphylococcus aureus RN4220 in two-compartment pharmacokinetic/pharmacodynamic model at 600 mg, bid administered as 0.5 hr infusion for 2 days
Outline: (§2)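 Hollow-fibre two-compartment model in cation-adjusted, protein-free MH broth at 37°C. Human total-plasma linezolid profile simulated as 0.5-h infusion every 12 h for 48 h. Concentrated 18-h culture injected into the peripheral compartment 3 h before first sample, giving about 10^8 (E. faecalis) or 10^9 (S. aureus) CFU/ml. Viable counts by dilution plating over 0–24 h. Area indices calculated versus growth control curve. Duplicate runs.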

[21] = tested on: Enterococcus faecalis; test: T>MIC in Enterococcus faecalis Ef1497 in two-compartment pharmacokinetic/pharmacodynamic model at 600 mg, bid administered as 0.5 hr infusion for 2 days; assay type: functional
[22] = tested on: Staphylococcus aureus subsp. aureus RN4220; test: T>MIC in Staphylococcus aureus RN4220 MutS2 in two-compartment pharmacokinetic/pharmacodynamic model at 600 mg, bid administered as 0.5 hr infusion for 2 days; assay type: functional
[23] = Total clearance in two-compartment pharmacokinetic/pharmacodynamic model at 800 mg, bid administered as 0.5 hr infusion over 24 hrs; assay type: ADME, organism-based; settings: in vivo, iv
[24] = tested on: Enterococcus faecalis; test: Bactericidal activity against 48 hrs peripheral compartment culture samples of Enterococcus faecalis ATCC 29212 in two-compartment pharmacokinetic/pharmacodynamic model assessed as effect on bacterial count at 600 mg, bid for every 12 hrs administered as 0.5 hrs infusion; assay type: functional; outline: as §1
[25] = tested on: Staphylococcus aureus subsp. aureus RN4220; test: AUBC (0 to 24 hrs) in Staphylococcus aureus RN4220 in two-compartment pharmacokinetic/pharmacodynamic model at 600 mg, bid administered as 0.5 hr infusion for 2 days; assay type: functional; outline: as §2
[26] = Cmax in two-compartment pharmacokinetic/pharmacodynamic model at 800 mg, bid administered as 0.5 hr infusion over 24 hrs; assay type: ADME, organism-based; set-up: dose 800 mg; settings: iv
[27] = tested on: Staphylococcus aureus; test: Bactericidal activity against 13 hrs peripheral compartment culture samples of Staphylococcus aureus RN4220 MutS2 in two-compartment pharmacokinetic/pharmacodynamic model assessed as effect on bacterial count at 600 mg, bid administered as 0.5 hr infusion; assay type: functional; outline: as §1
[28] = tested on: Staphylococcus aureus; test: Bactericidal activity against 0.5 hrs peripheral compartment culture samples of Staphylococcus aureus RN4220 MutS2 in two-compartment pharmacokinetic/pharmacodynamic model assessed as effect on bacterial count at 600 mg, bid administered as 0.5 hr infusion; assay type: functional
Outline: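 Two-compartment hollow-fibre model in cation-adjusted, protein-free MH broth, 37°C. Linezolid given as simulated 0.5-h infusion twice daily. Inoculum grown 18 h, concentrated 50-fold and placed in the peripheral compartment 3 h before t0. Peripheral samples at set times counted by dilution plating. First 10-fold dilution not plated, limiting detection to 2–3 log10 CFU/ml. Δlog CFU/ml taken from t0 count. Duplicates.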

[29] = tested on: Enterococcus faecalis; test: Bactericidal activity against 13 hrs peripheral compartment culture samples of Enterococcus faecalis ATCC 29212 in two-compartment pharmacokinetic/pharmacodynamic model assessed as effect on bacterial count at 600 mg, bid administered as 0.5 hr infusion; assay type: functional; outline: as §1

For CC(=O)NC[C@H]1CN(c2ccc(N3CCOCC3)c(F)c2)C(=O)O1 [LINEZOLID], the log10CFU/ml [1] was -0.05, the log10CFU/ml [2] was 0.45 and the AUC at 0.5 h [3] was 38200 ng·h/mL. It also gave a Vd [4] of 102 L, a log10CFU/ml [5] of 0.52 and a log10CFU/ml [6] of 0.39. For the same molecule, the half-life [7] was 6.27 h, the log10CFU/ml [8] was 0.08 and the Cmax [9] was 14600 ng/mL. The Vd [10] was 104 L, the Tmax [11] was 0.5 h and the Vd [12] was 117 L. The AUC at 24 h [13] was 35400 ng·h/mL, the log10CFU/ml [14] was 0.23 and the MRT [15] was 6.55 h. It also gave a log10CFU/ml [16] of -0.16, a Drug uptake [17] of 1.26 µg/mL and a clearance [18] of 232 mL/min. For the same molecule, the log10CFU/ml [19] was 0.44, the ABBC [20] was -1.21 log10CFU/ml.hr and the “fT>MIC” value [21] was 69%. The “fT>MIC” value [22] was 66.6%, the clearance [23] was 228 mL/min and the log10CFU/ml [24] was 0.53. The AUBC [25] was 229.4 log10CFU/ml.hr, the Cmax [26] was 19500 ng/mL and the log10CFU/ml [27] was -0.81. It also gave a log10CFU/ml [28] of -0.21 and a log10CFU/ml [29] of 0.16.
